Measured values taken from ChEMBL document CHEMBL1649503, “Alkoxyalkyl esters of 9-(s)-(3-hydroxy-2-phosphonomethoxypropyl) adenine are potent and selective inhibitors of hepatitis B virus (HBV) replication in vitro and in HBV transgenic mice in vivo” (Antimicrob Agents Chemother, 2009).

How the values were obtained:
Hepatitis B virus [1] = test: Antiviral activity against HBV infected in human HepG2(2.2.15) cells assessed as decrease in extracellular viral DNA level after 24 hrs by blot hybridization assay; format: functional, organism-based; details: HepG2 2.2.15, 24 h
In short: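 Confluent 2.2.15 cells in RPMI 1640 with 2% FBS got nine consecutive daily doses, with medium replaced daily with drug-containing medium. Six wells per concentration over two replicate plates. Cells were pelleted from the medium, which was kept at 4°C and not frozen. Extracellular HBV DNA was quantified by blot hybridization 24 h after the last dose.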

[2] = Selectivity index, ratio of CC50 for human HepG2(2.2.15) cells to EC50 for HBV infected in human HepG2(2.2.15) cells
In short: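 Ratio from two 2.2.15 readouts after nine daily doses in RPMI/2% FBS. Extracellular HBV DNA was measured by quantitative blot hybridization and cytotoxicity by neutral red uptake (three cultures per concentration), both 24 h after the final dose.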

HepG2 [3] = test: Drug metabolism in human HepG2 cells assessed as HPMPA uptake at 10 uM after 24 hrs; format: ADME, cell-based; details: hepg2, 24 h
In short: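 Nearly confluent HepG2 flasks got 14C-labeled drug (final 10 µM, 50 mCi/mmol) for 24 h. Cells were washed with cold PBS, lysed in water by two freeze-thaw cycles and sonication, then extracted with cold TCA (8% final) and centrifuged at 4°C. Supernatant was counted and analyzed by SAX ion-exchange HPLC, with metabolites assigned by retention versus reference standards.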

HepG2 [4] = test: Drug metabolism in human HepG2 cells assessed as HPMPAp uptake at 10 uM after 48 hrs; format: ADME, cell-based; details: hepg2, 48 h
HepG2 [5] = test: Drug metabolism in human HepG2 cells assessed as HPMPApp uptake at 10 uM after 48 hrs; format: ADME, cell-based; details: hepg2, 48 h
[6] = Tmax in Swiss-Webster mouse liver at 10 mg/kg, po after 24 hrs; format: ADME, organism-based; parameters: dose 10 mg/kg, route oral
In short: (§1)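 Female Swiss-Webster mice (about 25 g) each got a single 10 mg/kg dose of the 14C-labeled (8-14C) ester (50 mCi/mmol) in 0.7% saline, by oral gavage or ip injection. Blood was taken at 1, 3, 6, 12 and 24 h, and liver, spleen, kidney, lung, heart and brain were excised, washed and weighed. Radioactivity was measured by scintillation counting as µM plasma equivalents or nmol/g tissue, mean of three per time point.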

[7] = Tmax in Swiss-Webster mouse kidney at 10 mg/kg, po after 24 hrs; format: ADME, organism-based; parameters: dose 10 mg/kg, route oral; in short: as §1
[8] = Tmax in Swiss-Webster mouse spleen at 10 mg/kg, po after 24 hrs; format: ADME, organism-based; parameters: dose 10 mg/kg, route oral
In short: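 Female Swiss-Webster mice (about 25 g) got one 10 mg/kg dose of the 8-14C-labeled ester (50 mCi/mmol) in 0.7% saline, by oral gavage or intraperitoneal injection. Blood was taken at 1, 3, 6, 12 and 24 h. Liver, spleen, kidney, lung, heart and brain were excised, washed and weighed. Drug plus metabolites were measured by liquid scintillation as µM plasma equivalents or nmol/g tissue. Each time point is the mean of three replicates.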

[9] = Tmax in Swiss-Webster mouse brain at 10 mg/kg, po after 24 hrs; format: ADME, organism-based; parameters: dose 10 mg/kg, route oral; in short: as §1
Lung [10] = test: Cmax in Swiss-Webster mouse lung assessed per gram of tissue at 10 mg/kg, po after 24 hrs; format: ADME, organism-based; parameters: dose 10 mg/kg, route oral; details: in vivo; in short: as §1
Brain = test: AUC in Swiss-Webster mouse brain assessed per gram of tissue at 10 mg/kg, po after 24 hrs; format: ADME, organism-based; parameters: time < 24 hr, dose 10 mg/kg, route oral; details: in vivo; in short: as §1
[11] = Tmax in Swiss-Webster mouse brain at 10 mg/kg, ip after 24 hrs; format: ADME, organism-based; parameters: dose 10 mg/kg, route intraperitoneal; in short: as §1
[12] = Cmax in Swiss-Webster mouse plasma assessed per gram of tissue at 10 mg/kg, ip after 24 hrs; format: ADME, organism-based; parameters: dose 10 mg/kg, route intraperitoneal; in short: as §1
Liver = test: Cmax in Swiss-Webster mouse liver assessed per gram of tissue at 10 mg/kg, ip after 24 hrs; format: ADME, organism-based; parameters: dose 10 mg/kg, route intraperitoneal; details: in vivo; in short: as §1
Kidney = test: Cmax in Swiss-Webster mouse kidney assessed per gram of tissue at 10 mg/kg, ip after 24 hrs; format: ADME, organism-based; parameters: dose 10 mg/kg, route intraperitoneal; details: in vivo; in short: as §1
Lung [13] = test: Cmax in Swiss-Webster mouse lung assessed per gram of tissue at 10 mg/kg, ip after 24 hrs; format: ADME, organism-based; parameters: dose 10 mg/kg, route intraperitoneal; details: in vivo; in short: as §1
Spleen = test: AUC in Swiss-Webster mouse spleen assessed per gram of tissue at 10 mg/kg, ip after 24 hrs; format: ADME, organism-based; parameters: time < 24 hr, dose 10 mg/kg, route intraperitoneal; details: in vivo; in short: as §1
[14] = Oral bioavailability in Swiss-Webster mouse at 10 mg/kg after 24 hrs; format: ADME, organism-based; details: in vivo
In short: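 Same single 10 mg/kg 14C-labeled dose (50 mCi/mmol, 0.7% saline) given to female Swiss-Webster mice orally or ip. Plasma sampled 1–24 h and counted by liquid scintillation. Relative oral bioavailability came from AUCs of drug plus metabolites, computed as printed: […].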

Mus musculus [15] = test: Toxicity in transgenic mouse at 10 mg/kg, po assessed as mortality after 7 days; format: organism-based; parameters: dose 10 mg/kg, route oral; details: in vivo, 168 h
Mus musculus [16] = test: Toxicity in transgenic mouse at 30 to 100 mg/kg, po assessed as mortality after 7 days; format: organism-based; parameters: dose 30-100 mg/kg, route oral; details: in vivo, 168 h
Hepatitis B virus [17] = test: Antiviral activity against HBV infected in transgenic mouse assessed as decrease in liver viral DNA level at 4 mg/kg, po administered daily for 14 days measured post last dose; format: functional
In short: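 Homozygous male and female HBV transgenic mice (founder 1.3.32; 22.2 ± 2.8 g) received drug in distilled water by oral gavage, 0.1 ml/10 g, at 7 µmol/kg (4 mg/kg) daily for 14 days. About 0.1 g liver was lysed at necropsy, and DNA was extracted with phenol-chloroform. HBV DNA was measured by qPCR normalized to GAPDH, using duplicate CTs against a dilution standard curve, in relative units/µg cell DNA.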

Hepatitis B virus [18] = test: Antiviral activity against wild type HBV infected in human HuH7 cells assessed as decrease in viral transient transfection after 5 days; details: Huh-7, 5 days
Hepatitis B virus [19] = test: Antiviral activity against HBV harboring RNA polymerase M204V mutant gene infected in human HuH7 cells assessed as decrease in viral transient transfection after 5 days; details: Huh-7, 5 days

In the case of `CCCCCCCCCCCCCCCCOCCCOP(=O)(O)CO[C@H](CO)Cn1cnc2c(N)ncnc21`, the EC50 (Hepatitis B virus [1]) is reported as 188 nM, the EC90 (Hepatitis B virus [1]) is reported as 616 nM and the “Selectivity Index” value [2] is reported as over 483. For the same molecule, the Drug uptake (HepG2 [3]) was 1007 pmol, the Drug uptake (HepG2 [4]) was 344 pmol and the Drug uptake (HepG2 [5]) was 444 pmol. For the same molecule, the Tmax [6] was 3 h, the Tmax [7] was 3 h and the Tmax [8] was 3 h. The Tmax [9] was 3 h, the Cmax (Lung [10]) was 2.89 nmol/g and the AUC (Brain) was 0.68 nmol·h/g. The Tmax [11] was 1 h, the Cmax [12] was 2230 nM and the Cmax (Liver) was 131.5 nmol/g. The Cmax (Kidney) was 22.9 nmol/g, the Cmax (Lung [13]) was 2.84 nmol/g and the AUC (Spleen) was 16.3 nmol·h/g. The bioavailability [14] was 64%, the Activity (Mus musculus [15]) was “Non-toxic” and the Activity (Mus musculus [16]) was “Toxic”. It also gave an ED50 (Hepatitis B virus [17]; Hepatitis B virus, Liver, 336 h) of 0.096 µmol/kg, an ED90 (Hepatitis B virus [17]; dose 4 mg/kg) of 2.97 µmol/kg and an EC50 (Hepatitis B virus [18]) of 800 nM. For the same molecule, the EC90 (Hepatitis B virus [18]) was 3000 nM, the EC50 (Hepatitis B virus [19]) was 900 nM and the EC90 (Hepatitis B virus [19]) was 3200 nM.
